Rows were chosen to be rich in hits. Some 2.9% of all compounds tested hit in one or more screens of this group.
Insulin prom up = insulin promoter activators in MIN6 cells, imaging, high-content screening, mouse beta cells; hit rate 0.3% among 190,000; z-score at 5 µM; MIN6 insulin promoter-GFP reporter; active compounds read high; AID 1625, 2009;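 active = z-score above 3 at 5 µM with at least 500 cells counted in the well; inconclusive = wells under 500 cells, flagged as cytotoxic or low count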
Autophagy mod = autophagy modulators in MEF cells, primary screen, imaging, high-content, MEF GFP-LC3. MEF GFP-LC3 puncta imaging; test concentration mostly 10 µM. calls only at 10 µM (by protocol). hit rate 0.98% among 190,000;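 active = percentage of spot-positive cells more than 3 SD above its plate mean, without a fluorescence outlier flag or 80% toxicity; inconclusive = no clear call, values can overlap the other calls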
b-catenin transl = modulators of beta-catenin nuclear translocation, primary screen, imaging, HeLa cells, immunofluorescence, high-content; hit rate 0.3% among 190,000; nuclear translocation activity, % at 5 µM; AID 1665, 2009;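 active = nuclear translocation activity above 50% at 5 µM, with a well cell count of 50 or more; inconclusive = wells under 50 cells across six images, flagged as toxic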;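 also: per-cell ratio of nuclear to cytoplasmic median beta-catenin stain intensity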
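Signal – beta-catenin immunofluorescence imaging with DAPI · Test system – human HeLa cell line · Dosing – 5 µM primary single dose, 0.1% DMSO, 0.02–20 µM confirmation series · Measure – % activation, nuclear-to-cytoplasmic median beta-catenin signal ratio per cell · Incubation – 24 h compound exposure at 37°C, 5% CO2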
Wee1 stabilizer = Wee1 degradation inhibitors, primary screen, cell-based, HeLa, Wee1K328M-luciferase, luminescence; reporter increase, % at 5 µM; hit rate 1.2% among 220,000; AID 1321, 2008; HeLa Luc-Wee1K328M stability; 100% = proteasome inhibitor MG132 effect; Wee1-like protein kinase (Homo sapiens), P30291;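 active = activation above the mean of all tested compounds plus 3 SD, set per screening run, cut at about 8.8% in these data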;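 also: cells exposed to compound for 20 h before luminescence read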
Target sequence (P30291 whole entry K328M): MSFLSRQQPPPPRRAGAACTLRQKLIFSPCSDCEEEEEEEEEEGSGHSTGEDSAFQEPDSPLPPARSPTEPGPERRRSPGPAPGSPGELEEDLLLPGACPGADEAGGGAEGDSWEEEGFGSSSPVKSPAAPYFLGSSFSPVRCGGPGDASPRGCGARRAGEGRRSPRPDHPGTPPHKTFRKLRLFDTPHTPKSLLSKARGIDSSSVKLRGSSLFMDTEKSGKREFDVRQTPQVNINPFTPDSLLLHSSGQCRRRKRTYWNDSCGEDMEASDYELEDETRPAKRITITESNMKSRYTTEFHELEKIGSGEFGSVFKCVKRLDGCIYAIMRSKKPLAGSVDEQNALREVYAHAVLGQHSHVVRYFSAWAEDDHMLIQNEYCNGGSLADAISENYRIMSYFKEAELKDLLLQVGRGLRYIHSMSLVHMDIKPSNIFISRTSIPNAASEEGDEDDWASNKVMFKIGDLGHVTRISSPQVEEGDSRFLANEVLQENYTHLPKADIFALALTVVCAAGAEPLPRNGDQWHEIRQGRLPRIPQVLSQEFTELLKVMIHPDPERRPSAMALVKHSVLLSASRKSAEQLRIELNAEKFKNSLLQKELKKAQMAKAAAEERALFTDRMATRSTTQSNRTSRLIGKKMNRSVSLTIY
MT stabilizer = microtubule stabilizers in HeLa cells, primary screen, imaging, high-content imaging | % tubulin-high responders, % at 10 µM | HeLa tubulin immunostaining HCS, 24 h; share of cells brighter than vehicle mean+2SD | hit rate 0.83% among 200,000;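 active = plate Z-score above 3 for both tubulin-high and condensed-nucleus cell shares, with cell loss under 80%, at 10 µM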;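 also: anti alpha tubulin signal scored within the nucleus-defined area of each cell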
Each line names hits and unclear results; the compound was inactive in the other large screens.

COc1ccc(NC(=O)/C(C#N)=C\c2cc(C)n(-c3ccc4c(c3)OCO4)c2C)cc1	MT stabilizer 24.0 (no result: b-catenin transl)
C/C(=N/N1CCN(Cc2cccc3ccccc23)CC1)c1ccco1	none (no result: Autophagy mod, MT stabilizer)
CSc1nc(C)cc(OCC(=O)N/N=C/c2ccccc2O)n1	b-catenin transl 94.1, MT stabilizer 16.6
Cc1nc2n(n1)C(O)c1cc([N+](=O)[O-])ccc1S2 (stereo not given)	none
NS(=O)(=O)c1ccccc1	Wee1 stabilizer 14 (no result: Autophagy mod, MT stabilizer)
CSc1ccccc1C(=O)NC1CCCCC1	none
O=S(=O)(NCc1ccccc1Cl)c1cccs1	none (no result: Insulin prom up)
CC1=NN2C(=N)/C(=C\c3cc(C)n(-c4ccccc4)c3C)C(=O)N=C2S1	none
CCN(CC)CCOc1ccc2c(c1)C(=NO)c1cc(OCCN(CC)CC)ccc1-2	Autophagy mod active
Cc1cc(NC(=O)Cn2ccsc2=N)c([N+](=O)[O-])cc1C	none
Cc1ccc(C(=O)N(Cc2ccccc2)C(C)(C)C)cc1C	none
Cc1cccc(Oc2nccc(C(F)(F)F)c2C(=O)Nc2ccc(F)cc2F)c1	Insulin prom up 3.6 (no result: Autophagy mod, MT stabilizer)
COc1ccc(CCNC(=O)NC2CCCCC2)cc1OC	none
Cc1ccc(C(=O)Nc2ncc(Cc3ccc(F)cc3)s2)o1	none
CC/C(=N/Nc1ccccc1Cl)c1cnnc(-c2ccccc2)n1	none
Cc1ccc(C2=NNC(C(O)C(O)C(O)C(O)CO)S2)cc1 (stereo not given)	MT stabilizer 41.8
CCn1cc(CN2CCN(CCc3ccccc3)C(CCO)C2)c(C)n1 (stereo not given)	none
COc1ccc(Cl)cc1N1C(=O)/C(=C\c2sccc2C)N=C1SCC(=O)NC1CC1	none (no result: Insulin prom up)
O=C(CN1CCCC1=O)NC1(C(F)(F)F)NC(=O)N(Cc2ccccc2)C1=O (stereo not given)	none
CCc1nn(-c2ccccc2)c2c1-c1cc(OC)c(OC)cc1C1(N2)C(=O)Nc2ccccc21 (stereo not given)	none (no result: b-catenin transl)
O=C(NCc1cccs1)c1ccc(N2CCCCC2)nc1	Insulin prom up 3.4
C=CCN1C(=O)/C(=C/C=C2/N(CC)c3ccc(S(=O)(=O)N(C)C)cc3N2CC)SC1=S	Autophagy mod active (no result: Insulin prom up)
COc1ccc2cc(/C(C)=N/NC(=S)Nc3cc(S(=O)(=O)N4CCOCC4)ccc3N3CCOCC3)ccc2c1	Autophagy mod active
CCOC(=O)c1sc(=NC(=O)COc2ccc(Cl)cc2)n(C)c1C	Autophagy mod active
CCn1nc([N+](=O)[O-])c2c(-c3nc4ccccc4o3)c(N)n(CCCOC)c2c1=O	Autophagy mod active
COC(=O)C/C(C)=N/Nc1ccc(S(=O)(=O)N2CCCC2)cc1[N+](=O)[O-]	none
Cn1cnnc1SCCCN1C(=O)c2cccc3cccc(c23)C1=O	none
Cc1ccc(N2CC(O)=C(c3nc4ccccc4c(=O)[nH]3)C2=N)cc1C	Autophagy mod active
Cc1cc(NC(=O)CSc2nc(C3CC3)nc3sc(C)c(C)c23)no1	b-catenin transl 266.6, MT stabilizer 33.5
CN(C)S(=O)(=O)c1cccc(N2C(=O)CC3(CCCCC3)CC2=O)c1	none
CCn1c(SCC(=O)N/N=C/c2ccc(C)s2)nc2ccccc21	MT stabilizer 20
COc1ccccc1NC(=S)NC(=O)c1ccc(Cn2cc(Br)cn2)cc1	none
CC(C)Oc1ccc(/C=N/NC(=O)C(CSCc2ccccc2)NC(=O)c2ccc([N+](=O)[O-])cc2)cc1 (stereo not given)	Autophagy mod active (no result: Insulin prom up)
COc1ccc(CNC(=O)c2csc(Cc3ccc(Cl)cc3)n2)cc1	Wee1 stabilizer 9.5 (no result: Insulin prom up, b-catenin transl)
Cc1cccc[n+]1CC(=O)N1c2ccccc2Sc2ccccc21	none
Cc1ccc(C(=O)N/C(=C\c2ccccc2)C(=O)NCCCn2ccnc2)cc1	none
Cc1cc(C(N)=O)c2ccccc2n1	none
CC(C)(C)c1ccc(OCC(=O)N/N=C/c2ccc(N3CCOCC3)cc2)cc1	none
COCC1CCN(Cc2nc(-c3cccs3)no2)C1 (stereo not given)	none
CC(C)c1ccc(NC(=O)COc2ccc(F)cc2C(=O)c2cnn(-c3ccccc3)c2)cc1	MT stabilizer 20 (no result: b-catenin transl)
O=S(=O)(Nc1cc2nc3ccccc3nc2n1Cc1ccccc1)c1ccc(Cl)cc1	Autophagy mod active (no result: Insulin prom up)
COc1ccc2cc3cc(C(=O)NCCN4CCc5ccccc5C4)sc3nc2c1	none
CC(CN1C(C)CCCC1C)OC(=O)c1ccc(Cl)cc1Cl (stereo not given)	Autophagy mod active
Cc1ccc(C2(C(F)(F)F)N=C3Sc4cc(C)ccc4N3C(=O)N2)cc1 (stereo not given)	Insulin prom up 3.5
O=C(NCc1ccco1)C1CC(c2c(Cl)cccc2Cl)=NO1 (stereo not given)	none
CCCn1nnc(NC(=O)c2ccc3c(c2)OCO3)n1	none (no result: Autophagy mod, MT stabilizer)
O=C1C(=Cc2cccn2-c2ccc(O)cc2)C(=O)c2ccccc21	Autophagy mod active (no result: Insulin prom up, b-catenin transl)
Cc1ccc(C(=O)NCC(=O)OC(C)C(=O)Nc2ccc(N(C)C)cc2)cc1C (stereo not given)	none
Cc1nc2ccc(S(=O)(=O)NCC(=O)N(C)Cc3ccccc3)cc2s1	none
CCOc1ccccc1NC(=O)Cn1nnc(C(=O)NCc2ccco2)c1N	MT stabilizer 25 (no result: Insulin prom up, b-catenin transl)
Cc1nc2ccc(NC(=S)N3CCN(c4ccccn4)CC3)cc2nc1C	Wee1 stabilizer 9.0
O=C(Nc1ccc2nc(SCc3ccc(Cl)cc3)sc2c1)c1ccccc1C(=O)N1CCOCC1	Autophagy mod active
C(=C\c1ccccc1)/CSc1nnc(-c2ccccn2)n1Cc1ccco1	b-catenin transl 53, MT stabilizer 29
COCC(=O)N(c1ccccc1)C(C)C(=O)OC (stereo not given)	none
C[C@@H]1CN(Cc2nc(-c3cccs3)no2)C[C@H](C)O1	Autophagy mod active
N=C1C(c2nc3ccccc3c(=O)[nH]2)=C(O)CN1c1ccccc1	MT stabilizer 42 (no result: b-catenin transl)
CCCc1nn(C)c(C(=O)Nc2cccc3ccccc23)c1Cl	Autophagy mod active
COc1cccc(C2NC(=O)NC(C)=C2C(=O)Nc2ccc(C)cc2)c1 (stereo not given)	none
CCN1CC=C2C(C#N)=C(N)C(C#N)(C#N)[C@H](c3cccc(OC)c3OC)[C@H]2C1	Autophagy mod inconclusive (no result: Insulin prom up, b-catenin transl)
Cc1ccc(-c2oc3ccccc3c(=O)c2OCC(=O)O)cc1	none
O=C(CCn1c(=O)[nH]c2ccccc2c1=O)NCCSCc1ccccc1	none
N#C/C(=C\C=C\c1ccccc1)c1nc(-c2ccc3c(c2)OCO3)cs1	Autophagy mod active

Compound activity as filed in PubChem.
